Source: ChEMBL document CHEMBL2384910, “Lead optimization of 5-amino-6-(2,2-dimethyl-5-oxo-4-phenylpiperazin-1-yl)-4-hydroxyhexanamides to reduce a cardiac safety issue: discovery of DS-8108b, an orally active renin inhibitor” (Bioorg Med Chem, 2013)
Activity calls are given as the source filed them. The calls are words filed in the database; no cut-off is given here.

Legend:
Canis familiaris [1] = experiment: Cardiotoxicity in anesthetized beagle dog assessed as change in QRS width at 0.5 mg/kg/min, iv after 30 mins relative to baseline; type: toxicity, organism-based, Canis lupus familiaris; set-up: route intravenous; conditions: in vivo, 0.5 h
In short: (§1)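 Anesthetized dogs; after ECG parameters stabilized, compound infused iv continuously at 0.5 mg/kg/min for 1 h. ECG changes at 30 min as % change from baseline; 2 mL blood drawn from left femoral artery for plasma drug concentration.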

[2] = target: T1, Renin (Macaca fascicularis) (UniProt Q6DLS0); experiment: Ratio of compound IC50 to aliskiren IC50 for renin in cynomolgus monkey plasma
T1 sequence (whole entry): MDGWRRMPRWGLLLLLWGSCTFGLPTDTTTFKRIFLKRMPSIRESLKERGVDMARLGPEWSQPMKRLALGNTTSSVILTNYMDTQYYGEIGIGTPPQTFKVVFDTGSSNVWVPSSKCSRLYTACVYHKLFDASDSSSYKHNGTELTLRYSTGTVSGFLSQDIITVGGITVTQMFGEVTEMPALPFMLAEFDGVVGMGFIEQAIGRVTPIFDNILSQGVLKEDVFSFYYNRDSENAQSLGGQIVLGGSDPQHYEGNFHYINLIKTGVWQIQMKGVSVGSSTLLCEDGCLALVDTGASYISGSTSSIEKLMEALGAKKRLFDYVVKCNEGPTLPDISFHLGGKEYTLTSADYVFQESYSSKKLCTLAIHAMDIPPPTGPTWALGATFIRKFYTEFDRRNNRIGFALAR

[3] = target: Sodium channel protein type 5 subunit alpha (Homo sapiens, UniProt Q14524); experiment: Inhibition of human voltage-gated Na channel 1.5 expressed in HEK293 cells at 100 uM after 2 mins by patch clamp technique; type: cell-based; conditions: hek293, 2 min
In short: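 HEK293 cells stably expressing hNav1.5; automated patch clamp. 20 ms pulses to −10 mV from −120 mV holding at 1 Hz continuously; peak sodium current measured; compound incubated 2 min.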

Heart [4] = experiment: Cardiotoxicity in New Zealand White rabbit heart assessed as change in QRS width at 100 uM after 20 mins relative to baseline; type: toxicity, tissue-based, Oryctolagus cuniculus
In short: (§2)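 Isolated Langendorff-perfused hearts from female NZW rabbits anesthetized with thiopental 30 mg/kg iv; heart excised into chilled Krebs-Henseleit solution. After parameters stabilized, compound perfused at 10, 30 and 100 µM for 20 min; ECG changes expressed as % change from baseline.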

Canis familiaris [5] = experiment: Cardiotoxicity in anesthetized beagle dog assessed as change in heart rate at 0.5 mg/kg/min, iv after 30 mins relative to baseline; type: toxicity, organism-based, Canis lupus familiaris; set-up: route intravenous; conditions: in vivo, 0.5 h; in short: as §1
Oryctolagus cuniculus [6] = experiment: Cardiotoxicity in anesthetized New Zealand White rabbit assessed as change in […] at 1 mg/kg/min, iv after 10 mins relative to baseline; type: toxicity, organism-based; set-up: route intravenous; conditions: in vivo
In short: (§3)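 Female NZW rabbits anesthetized with ketamine 35 mg/kg ip plus xylazine 5 mg/kg ip, tracheotomized, ventilated with room air. ECG and systemic pressure monitored; HR, PR, QRS, QT, QTc quantified. After stabilization, continuous iv infusion 1 mg/kg/min for 1 h; values at 10 min as % change from baseline.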

Cynomolgus monkey [7] = experiment: Inhibition of renin in furosemide pretreated cynomolgus monkey assessed as reduction in mean arterial blood pressure at 1 to 10 mg/kg, po up to 24 hrs; type: functional, organism-based; conditions: Macaca fascicularis
In short: (§4)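 Conscious freely moving telemetered cynomolgus monkeys (n = 6), furosemide 5 mg/kg/day im for 3 days before dosing; fasted from morning, fed ≥8 h post-dose. Oral 1, 3, 10 mg/kg or 1% methylcellulose, crossover design; arterial pressure recorded from −3 to 24 h; hourly mean MAP; mean ± SEM.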

Oryctolagus cuniculus [8] = organism: Oryctolagus cuniculus; experiment: Cardiotoxicity in New Zealand White rabbit heart assessed as change in QTc interval at 100 uM after 20 mins relative to baseline; type: toxicity; conditions: ex_vivo; in short: as §2
Oryctolagus cuniculus [9] = experiment: Cardiotoxicity in anesthetized New Zealand White rabbit assessed as change in heart rate at 1 mg/kg/min, iv after 10 mins relative to baseline; type: toxicity, organism-based; set-up: route intravenous; conditions: in vivo; in short: as §3
Renin = target: T2, Renin (Macaca fascicularis, UniProt Q6DLS0); experiment: Inhibition of renin in cynomolgus monkey plasma after 1 hr by RIA
T2 sequence (Q6DLS0 whole entry): T1 sequence (whole entry)
In short: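 Pooled mixed-gender EDTA cynomolgus monkey plasma with pH adjusting solution and Inhibitor A, compound in 1% DMSO final, incubated 1 h at 37 °C. Angiotensin I by competitive RIA; uninhibited and 4 °C controls define % inhibition; IC50 from four-parameter fit; ratio is compound IC50 over aliskiren IC50 in same plasma batch; ≥2 replicates.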

Canis familiaris [10] = experiment: Cardiotoxicity in anesthetized beagle dog assessed as change in […] at 0.5 mg/kg/min, iv after 30 mins relative to baseline; type: toxicity, organism-based, Canis lupus familiaris; set-up: route intravenous; conditions: in vivo, 0.5 h; in short: as §1
CYP3A4 = CYP3A4 (Homo sapiens, UniProt P08684); experiment: Inhibition of CYP3A4 in human liver microsomes assessed as residual activity at 100 uM by LC/MS analysis; type: ADME, Microsome; conditions: read-out: Activity
Rattus norvegicus = experiment: Cardiotoxicity in Sprague-Dawley rat electrophysiology model assessed as QRS complex abnormalities at 10 mg/kg, iv by ECG analysis; type: toxicity, organism-based; set-up: dose 10 mg/kg, route intravenous; conditions: in vivo
In short: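 Male Sprague-Dawley rats anesthetized with inactin 100 mg/kg ip; surface lead II ECG recorded continuously. Compounds given as iv bolus via right jugular vein catheter after stabilization; QRS complex abnormality scored as no, moderate or severe change; n = 2 at 10 mg/kg.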

[11] = Plasma concentration in beagle dog at 0.5 mg/kg/min, iv after 30 mins; type: ADME, organism-based, Canis lupus familiaris; set-up: route intravenous; in short: as §1
[12] = Plasma concentration cynomolgus monkey at 1000 mg/kg, po after 4 hrs; type: ADME, organism-based, Macaca fascicularis; set-up: dose 1000 mg/kg, route oral
Oryctolagus cuniculus [13] = experiment: Cardiotoxicity in anesthetized New Zealand White rabbit assessed as change in QRS width at 1 mg/kg/min, iv after 10 mins relative to baseline; type: toxicity, organism-based; set-up: route intravenous; conditions: in vivo; in short: as §3
Cynomolgus monkey [14] = experiment: Cardiotoxicity in conscious cynomolgus monkey assessed as change in QRS width at 1000 mg/kg, po after 4 hrs relative to baseline; conditions: in vivo
Cynomolgus monkey [15] = experiment: Inhibition of renin in po dosed furosemide pretreated cynomolgus monkey plasma after 1 to 24 hrs; type: functional, organism-based; conditions: Macaca fascicularis
In short: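 Cynomolgus monkeys pretreated with furosemide given single oral dose 1, 3 or 10 mg/kg or vehicle 1% methylcellulose. Venous blood into EDTA-2Na tubes at 1, 2, 4, 8, 24 h, chilled, centrifuged cold, plasma frozen; plasma renin activity by radioimmunoassay.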

Cynomolgus monkey [16] = experiment: Inhibition of renin in po dosed furosemide pretreated cynomolgus monkey assessed as reduction in mean arterial blood pressure; type: functional, organism-based; conditions: Macaca fascicularis; in short: as §4
Cynomolgus monkey [17] = experiment: Cardiotoxicity in cynomolgus monkey assessed as change in pulse rate at 1000 mg/kg, po after 4 hrs relative to baseline; conditions: in vivo
Canis familiaris [18] = experiment: Cardiotoxicity in anesthetized beagle dog assessed as change in QTc interval at 0.5 mg/kg/min, iv after 30 mins relative to baseline; type: toxicity, organism-based, Canis lupus familiaris; set-up: route intravenous; conditions: in vivo, 0.5 h; in short: as §1
Heart [19] = experiment: Cardiotoxicity in New Zealand White rabbit heart assessed as change in […] at 100 uM after 20 mins relative to baseline; type: toxicity, tissue-based, Oryctolagus cuniculus; in short: as §2
Heart [20] = experiment: Cardiotoxicity in New Zealand White rabbit heart assessed as change in heart rate at 100 uM after 20 mins relative to baseline; type: toxicity, tissue-based, Oryctolagus cuniculus; in short: as §2
Cynomolgus monkey [21] = experiment: Cardiotoxicity in conscious cynomolgus monkey assessed as change in QTc interval at 1000 mg/kg, po after 4 hrs relative to baseline; conditions: in vivo

Chain of Sodium channel protein type 5 subunit alpha (Q14524 whole entry): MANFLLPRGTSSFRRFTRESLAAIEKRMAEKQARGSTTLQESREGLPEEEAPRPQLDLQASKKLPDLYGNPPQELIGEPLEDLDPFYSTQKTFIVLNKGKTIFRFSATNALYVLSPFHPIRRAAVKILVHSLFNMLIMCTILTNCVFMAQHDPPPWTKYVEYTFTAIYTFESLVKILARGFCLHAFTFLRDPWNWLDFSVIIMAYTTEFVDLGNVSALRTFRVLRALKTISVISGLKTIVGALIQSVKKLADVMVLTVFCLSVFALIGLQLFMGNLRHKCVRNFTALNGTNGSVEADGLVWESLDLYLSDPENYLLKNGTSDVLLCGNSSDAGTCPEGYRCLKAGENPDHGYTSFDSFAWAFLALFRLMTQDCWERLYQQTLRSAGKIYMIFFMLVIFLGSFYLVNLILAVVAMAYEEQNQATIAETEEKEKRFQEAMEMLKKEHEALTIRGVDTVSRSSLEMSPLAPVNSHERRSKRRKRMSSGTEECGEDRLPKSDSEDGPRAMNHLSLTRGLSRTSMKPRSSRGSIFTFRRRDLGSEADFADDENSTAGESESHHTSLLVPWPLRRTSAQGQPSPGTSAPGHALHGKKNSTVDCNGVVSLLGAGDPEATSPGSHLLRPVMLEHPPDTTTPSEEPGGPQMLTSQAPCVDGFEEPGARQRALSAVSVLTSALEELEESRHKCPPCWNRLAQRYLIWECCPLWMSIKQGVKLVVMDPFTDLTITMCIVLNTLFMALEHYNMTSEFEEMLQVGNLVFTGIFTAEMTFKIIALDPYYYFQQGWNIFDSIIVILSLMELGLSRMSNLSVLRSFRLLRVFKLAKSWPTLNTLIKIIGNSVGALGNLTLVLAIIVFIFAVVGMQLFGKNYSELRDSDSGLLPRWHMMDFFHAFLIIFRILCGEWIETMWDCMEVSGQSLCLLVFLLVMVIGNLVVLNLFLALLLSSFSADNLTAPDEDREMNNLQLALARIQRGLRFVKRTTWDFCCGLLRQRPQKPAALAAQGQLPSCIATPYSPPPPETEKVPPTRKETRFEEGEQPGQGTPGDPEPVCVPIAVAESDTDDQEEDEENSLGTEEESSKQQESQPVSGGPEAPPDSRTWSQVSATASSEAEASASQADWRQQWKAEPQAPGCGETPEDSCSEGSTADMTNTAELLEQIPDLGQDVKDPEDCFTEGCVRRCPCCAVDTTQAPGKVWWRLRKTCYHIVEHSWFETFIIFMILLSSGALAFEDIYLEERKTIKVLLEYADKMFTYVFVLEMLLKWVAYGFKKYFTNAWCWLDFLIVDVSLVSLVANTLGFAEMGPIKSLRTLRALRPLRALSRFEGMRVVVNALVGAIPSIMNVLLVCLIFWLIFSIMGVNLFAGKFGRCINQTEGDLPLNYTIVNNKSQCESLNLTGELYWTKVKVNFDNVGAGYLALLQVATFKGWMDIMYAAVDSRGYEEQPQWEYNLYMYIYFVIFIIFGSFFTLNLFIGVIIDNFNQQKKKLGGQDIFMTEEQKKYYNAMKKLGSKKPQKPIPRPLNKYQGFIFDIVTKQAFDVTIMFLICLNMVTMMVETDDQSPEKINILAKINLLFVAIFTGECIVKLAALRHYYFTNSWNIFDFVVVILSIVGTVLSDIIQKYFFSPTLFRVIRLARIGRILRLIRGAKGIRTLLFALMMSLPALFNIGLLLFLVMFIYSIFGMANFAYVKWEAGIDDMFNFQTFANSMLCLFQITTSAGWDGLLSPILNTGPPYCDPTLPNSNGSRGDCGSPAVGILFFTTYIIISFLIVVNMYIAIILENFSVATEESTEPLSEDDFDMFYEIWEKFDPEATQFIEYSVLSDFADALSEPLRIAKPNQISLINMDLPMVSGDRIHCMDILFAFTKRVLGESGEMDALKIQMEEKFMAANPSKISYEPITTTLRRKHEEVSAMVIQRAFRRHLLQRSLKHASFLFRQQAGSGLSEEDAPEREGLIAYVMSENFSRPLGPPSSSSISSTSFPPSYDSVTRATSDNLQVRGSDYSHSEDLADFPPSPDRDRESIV
Chain of CYP3A4 (P08684 whole entry): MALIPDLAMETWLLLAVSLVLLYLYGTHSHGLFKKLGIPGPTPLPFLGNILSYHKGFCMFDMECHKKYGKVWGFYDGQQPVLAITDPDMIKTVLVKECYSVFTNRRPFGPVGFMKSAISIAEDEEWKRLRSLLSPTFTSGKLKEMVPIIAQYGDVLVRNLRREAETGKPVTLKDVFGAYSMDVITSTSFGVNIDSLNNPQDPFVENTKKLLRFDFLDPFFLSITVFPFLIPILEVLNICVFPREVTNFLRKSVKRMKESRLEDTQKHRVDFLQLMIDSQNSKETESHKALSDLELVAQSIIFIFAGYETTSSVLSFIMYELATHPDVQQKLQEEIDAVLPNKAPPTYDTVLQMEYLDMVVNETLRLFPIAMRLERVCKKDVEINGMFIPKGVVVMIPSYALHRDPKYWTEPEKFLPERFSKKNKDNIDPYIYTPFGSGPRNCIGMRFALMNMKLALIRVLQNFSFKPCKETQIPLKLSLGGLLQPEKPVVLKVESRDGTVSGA

CC[C@H](C[C@H](O)[C@@H](N)CN1CC(=O)N(c2ccccc2Cl)CC1(C)C)C(=O)N[C@H]1C2CC3CC1C[C@](O)(C3)C2.O=C(O)/C=C/C(=O)O
Activity (Canis familiaris [1]): 5.8%
Ratio IC50 [2]: 0.8
inhibition (INH) [3]: Not Active
Activity (Heart [4]): 1.7%
Activity (Canis familiaris [5]): -5.4%
Activity (Oryctolagus cuniculus [6]): -1.3%
inhibition (Cynomolgus monkey [7]): Active
Activity (Oryctolagus cuniculus [8]): -3.2%
Activity (Oryctolagus cuniculus [9]): 3.9%
IC50 (Renin): 6.3 nM
Activity (Canis familiaris [10]): -1.5%
activity at 100 µM (CYP3A4): 77.9%
Activity (Rattus norvegicus): Non-toxic
concentration at 0.5 h [11]: 38100 ng/mL
concentration at 4 h [12]: 5400 ng/mL
Activity (Oryctolagus cuniculus [13]): -1.3%
Activity (Cynomolgus monkey [14]): -7.6%
inhibition (Cynomolgus monkey [15]): Dose-dependent effect
inhibition (Cynomolgus monkey [16]): Dose-dependent effect
Activity (Cynomolgus monkey [17]): 0.3%
Activity (Canis familiaris [18]): -1.4%
Activity (Heart [19]): 1.7%
Activity (Heart [20]): -5.8%
Activity (Cynomolgus monkey [21]): -0.4%
